Among the data in PubChem BioAssay AID686992 (Broad Institute, 2013) are activation values, retold here.

Hit rate of the full screen: of about 260,000 compounds, about 960 (0.37%) were called active.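 Rule for the calls: active = mean E-selectin-positive cell signal at least 10% of the positive control, reached in at least 60% of replicates, without over 20% cell loss; inconclusive = no rule given, readout overlaps actives, possibly toxicity-flagged; inactive = the rest, including those meeting only one limit.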 Only a selection was taken, and actives are over-represented in it overall.

E-selectin (Homo sapiens), sequence (P16581 whole entry, looked up): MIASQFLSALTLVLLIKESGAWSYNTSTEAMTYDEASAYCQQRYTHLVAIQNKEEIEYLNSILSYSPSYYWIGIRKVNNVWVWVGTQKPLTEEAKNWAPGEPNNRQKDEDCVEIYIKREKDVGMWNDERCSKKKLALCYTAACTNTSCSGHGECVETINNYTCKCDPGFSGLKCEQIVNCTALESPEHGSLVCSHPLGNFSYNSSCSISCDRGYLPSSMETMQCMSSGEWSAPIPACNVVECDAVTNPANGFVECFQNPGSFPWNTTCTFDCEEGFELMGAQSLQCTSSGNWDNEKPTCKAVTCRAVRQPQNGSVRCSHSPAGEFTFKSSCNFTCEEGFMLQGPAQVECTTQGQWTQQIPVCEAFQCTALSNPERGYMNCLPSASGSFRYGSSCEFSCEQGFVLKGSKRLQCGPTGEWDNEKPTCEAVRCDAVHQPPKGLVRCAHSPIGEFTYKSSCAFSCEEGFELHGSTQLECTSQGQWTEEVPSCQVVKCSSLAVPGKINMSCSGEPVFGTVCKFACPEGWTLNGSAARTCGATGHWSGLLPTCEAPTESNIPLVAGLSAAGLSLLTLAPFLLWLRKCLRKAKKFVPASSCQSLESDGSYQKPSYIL

The test concerns the target E-selectin (Homo sapiens) (UniProt P16581). Kind of test: inducers of endothelial E-selectin expression – imaging, HUVEC, immunofluorescence imaging, single point, primary screen (AID 686992).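 Note: signal is the percent of cells scored E-selectin positive by PE staining.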 Conditions: at 7.58 µM, active compounds read high, normalized: neutral wells 0, TNF-alpha wells 100. Put shortly:
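System: HUVEC, human umbilical vein endothelial cells; quantity: 3,000 cells/well; buffer or medium: EGM-2 medium, gelatin-coated wells; dosing: single-point compound dose; detection: immunofluorescence imaging; evaluation: % PE-positive cells; benchmarks: TNF-alpha, DMSO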
In the case of `CC(C)C(c1nnnn1C1CCCCC1)N1CCN(C(=O)c2ccco2)CC1` (centres undefined), the activation was 39.5% (active). On to `CCOC(=O)C1CCN(C(=O)c2ccc3c(=O)n4nc(Nc5ccccc5CC)sc4nc3c2)CC1`, for which the activation is -0.0345% (inactive). Turning to `O=C(c1ccccc1)N1C[C@H]2[C@@H](c3ccccc31)[C@H](CO)N2Cc1ccccc1F`, the activation was 0.376% (inactive). In the case of `COc1ccc(NC(=O)Nc2ccc3c(c2)C(=O)N([C@@H](C)CO)C[C@H](C)[C@@H](CN(C)S(=O)(=O)c2ccc(Cl)cc2)O3)cc1` it was 8.29% (inactive). For the molecule `COc1ccc2sc(-c3ccc(N(C)C)cc3)c(C#CCO)c2c1`, the activation was 0.712% (inactive). Turning to `O=C(NN=Cc1ccco1)C(=O)Nc1ccc(Cl)c([N+](=O)[O-])c1`, the activation was -0.0805% (inactive).

As to `C[C@H](CO)N1C[C@H](C)[C@@H](CN(C)Cc2ccc(C(=O)O)cc2)Oc2ccc(NC(=O)Cn3cnnn3)cc2CC1=O`, the activation was 2.12% (inactive). Consider `CC(C)C[C@H]1CN([C@@H](CC(C)C)CN2CCC[C@@H]2CN2C(=O)C(=O)NC[C@@H]2Cc2ccccc2)C(=O)C(=O)N1CCc1ccccc1`, for which the activation was 0.726% (inactive).

Consider `Cc1ccc(CC2(C)C(=O)Nc3ccc(OC(F)(F)F)cc32)cc1` (centres undefined), for which the activation was -0.201% (inactive). In the case of `Cc1cc(S(=O)(=O)c2cc3ccc(O)c(C)c3oc2=O)ccc1F` it was 69.9% (active); in that of `N#C[C@@H]1[C@@H](c2ccccc2)[C@H](CO)N1C(=O)c1cc(Cl)cc(Cl)c1`, 0.0965% (inactive). On to `CN1C(=O)c2cc(NC(=O)C3CCC3)ccc2OC[C@@H]2O[C@@H](CC(=O)NCc3ccccc3F)CC[C@@H]21`, for which the activation was -0.028% (inactive). The figure for `COC(=O)C[C@@H]1CC[C@@H]2[C@H](COc3ccc(NC(=O)c4cccc(F)c4)cc3C(=O)N2C)O1` is 0.16% (inactive); for `CSc1ncccc1C(=O)N1CCCC(Nc2ccc(F)c(F)c2)C1` (centres undefined) it is -0.156% (inactive); for `CN(C)C(=O)c1ccc(-c2ccccc2[C@H]2[C@@H](CO)N(C(=O)C3CCCCC3)[C@H]2C#N)cc1` it is 0.141% (inactive). The figure for `Cn1cnc(S(=O)(=O)N2C[C@@H](O)COC[C@H]3O[C@@H](CC(=O)NCc4ccc(F)cc4)CC[C@@H]32)c1` is -0.0625% (inactive); for `C[C@H]1CN([C@@H](C)CO)C(=O)c2cccc(NC(=O)Nc3ccc(C(F)(F)F)cc3)c2O[C@H]1CN(C)C(=O)NC1CCCCC1` it is -0.0925% (inactive); for `COc1ccc(S(=O)(=O)N(C)C[C@H]2Oc3ccc(NC(=O)Nc4c(C)noc4C)cc3C(=O)N([C@H](C)CO)C[C@H]2C)cc1` it is 45.3% (active).

On to `C[C@H](CO)N1C[C@H](C)[C@@H](CN(C)Cc2ccc(C(F)(F)F)cc2)Oc2ccc(NC(=O)CCN3CCOCC3)cc2C1=O`, for which the activation is 3.76% (inactive). In the case of `Cc1cc2ccccc2n1CCNC(=O)COc1ccc2ccccc2c1`, the activation is 51.8% (active).

As to `COC(=O)C[C@H]1CC[C@H]2[C@@H](COc3ccc(NC(=O)C4CC4)cc3C(=O)N2C)O1`, the activation was 84.9% (active). The figure for `CN1C(=O)c2cc(NC(=O)C3CCCC3)ccc2OC[C@H]2O[C@H](CC(=O)NCc3ccccc3F)CC[C@H]21` is 0.0215% (inactive).

As to `CCOc1ccc(NC(=O)CC2C(=O)N(c3ccccc3)C(=O)N2CCOC)cc1` (centres undefined), the activation is -0.224% (inactive). The figure for `COc1cccc(-c2nc3nc(C)cc(C)n3c2NC2CCCCC2)c1` is -0.154% (inactive). The figure for `COc1ccc(-c2ccccc2C2Cc3nnccc3CN2C(=O)Nc2ccccc2)cc1` (centres undefined) is -0.134% (inactive). `C[C@H](CO)N1C[C@H](C)[C@@H](CN(C)Cc2ccc(C(F)(F)F)cc2)OCc2ccccc2-c2c(n(C)c3ccccc23)C1=O`: the activation is -0.577% (inactive). The figure for `COc1ccc2c3c(n(C)c2c1)[C@@H](CO)N(C(=O)c1cnccn1)CC31CCN(C(C)=O)CC1` is -0.0775% (inactive). In the case of `COc1ccc(S(=O)(=O)NCC(=O)NCc2cc(=O)n(C)c(=O)n2C)cc1F` it was 79.6% (active); in that of `Cc1noc(C)c1NC(=O)Nc1ccc2c(c1)CC(=O)N([C@H](C)CO)C[C@@H](C)[C@@H](CN(C)Cc1ccc(C(F)(F)F)cc1)O2`, -0.087% (inactive); in that of `COc1ccccc1S(=O)(=O)N[C@@H]1CC[C@H](CCn2cc(C3CCCC3)nn2)O[C@H]1CO`, -0.101% (inactive).

For the molecule `O=C(CCCn1c(=O)c2sccc2n(CC(=O)NCC2CCCO2)c1=O)NCc1ccco1` (centres undefined), the activation was 8.64% (inactive). In the case of `CCCCNC(=O)c1ccccc1NC(=O)C1=C(C)OCCS1` it was 0.108% (inactive); in that of `COc1cccc2cc(S(=O)(=O)c3ccc(C)cc3)/c(=N/NS(=O)(=O)c3ccc(C)cc3)oc12`, 0.616% (inactive); in that of `COc1ccc2sc(-c3ccc(N(C)C)cc3)c(-c3ccc4cc[nH]c4c3)c2c1`, 0.675% (inactive). As for `CCOC(=O)C1CSCCS(=O)(=O)N1Cc1ccc(Cl)cc1` (centres undefined), the activation was 0.0275% (inactive). For `Cc1ccccc1NC(=O)c1cc(S(=O)(=O)Nc2cccc(C(=O)O)c2)ccc1Cl`, the activation was 65.6% (active). In the case of `COC(=O)C1=C(C)N(Cc2ccc(C(F)(F)F)cc2)C(=NCc2ccc(C(F)(F)F)cc2)NC1c1cccc(Cl)c1` (centres undefined) it was -0.458% (inactive); in that of `C[C@@H]1CCCCO[C@@H](CN(C)C(=O)CCCN(C)C)[C@H](C)CN([C@@H](C)CO)C(=O)c2cc(NC(=O)Nc3ccccc3)ccc2O1`, -0.0275% (inactive).

For `O=Cc1cn(-c2ccccc2)nc1-c1ccccn1`, the activation is 31.7% (active). As for `COC(=O)C[C@H]1CC[C@@H](NC(=O)c2ccccc2)[C@@H](CO)O1`, the activation is -0.322% (inactive). `COc1ccccc1CCn1cnc(-c2ccccc2)c1C(C)C`: the activation was -0.038% (inactive). For `CCOC(=O)C1=C(C(=O)OCC)C2N(Cc3ccc(C#N)cc3)c3ccccc3[C@@]23C[C@@H](C(=O)OC)N(S(=O)(=O)c2ccc(F)cc2)C3=N1` (some centres undefined), the activation is -0.148% (inactive). With `CC1=C(C(=O)N(C(C)C)C(C)C)CC(CC(=O)NCCCCc2ccccc2)C(=O)N1CCC1=CCCCC1` (centres undefined), the activation is 1.3% (inactive).

On to `CCCc1ccc(OCCNC(=O)c2ccccc2Br)cc1`, for which the activation was 0.473% (inactive). For the molecule `CN1C(=O)C(Br)(Br)CC1c1cccnc1` (centres undefined), the activation was 0.457% (inactive).

For the molecule `COc1cccc2c1C(=O)c1c(O)c3c(c(O)c1C2=O)CC(O)(C(C)=NNC(=O)c1ccc(Cl)c(Cl)c1)CC3OC1CC(N)C(O)C(C)O1` (centres undefined), the activation was 160% (active). Turning to `CC1(C)OC(=O)C2=C(C[C@@H](C3CCCC3)O[C@@H]2c2ccc(Cl)cc2)O1`, the activation was -0.0095% (inactive). The figure for `COc1ccc(C(C)(O)c2nc(-c3ccc(C)c(C)c3)cs2)cc1` (centres undefined) is -0.298% (inactive).

In the case of `Cc1nc(-c2ccc(F)cc2)c(CC(=O)Nc2cc(S(=O)(=O)N3CCCCC3)ccc2C)s1`, the activation was -1.09% (inactive).
